Measurements taken from PubChem BioAssay.
Records with an inconclusive call do not appear.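 Rule for the calls, unless noted: active = cell viability at or below a set limit in both duplicate runs, the limit being the all-compound median minus 4 SD (cut at about 23% in these data, passing the limit was not always enough); inconclusive = no clear call, values can overlap the other calls; inactive = the rest.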

How the values were obtained:
[1] = S. cerevisiae growth inhibition in permissive medium (OD615), pilot counter-assay for S. cerevisiae lifespan shortening project, permissive growth control (AID 705;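 active = growth inhibition above 25% in both replicates, a cutoff set 3 SD above the mean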); conditions: OD615, 24 h, at 10 µM, stronger effect = higher value
Outline: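 assay system = Saccharomyces cerevisiae strain carrying genetically modified DeaD replicative-lifespan system | technique = absorbance (optical density) at 615 nm | buffer or medium = permissive raffinose/galactose medium | timing = cells pre-grown 4 h, then 24 h compound exposure, 30 °C humidified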

[2] = S. cerevisiae growth inhibition in restrictive medium, OD615, pilot screen, restrictive growth control, yeast lifespan reduction project (AID 706;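 active = growth inhibition above a set limit, 3 SD over mean compound inhibition, in both replicates, cut at about 43% in these data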;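 note: modified DeaD lifespan yeast strain shifted to restrictive glucose medium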); conditions: OD615, 48 h, at 10 µM, stronger effect = higher value
Outline: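 System: modified S. cerevisiae. Buffer or medium: CSMM-D glucose medium. Incubation: 4 h pre-growth plus 48 h compound exposure, 30 °C. Detection: absorbance (optical density) measured at 615 nm.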

[3] = doxorubicin toxicity protection in MRP-1 cells – H69AR cells, CellTiter-Glo, duplicate, MRP-1 activator project, pilot screen (AID 807;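 active = viability increase at or above a cutoff of the median across tested compounds plus 3 SD, cut at about 8.5% in these data, passing the limit was not always enough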;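 note: compound pretreatment 18-22 h then 72 h combined with doxorubicin; 0% = doxorubicin alone and 100% = vehicle without doxorubicin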); conditions: H69AR viability with doxorubicin, CellTiter-Glo luminescence; at 10 µM; stronger effect = higher value
[4] = viability of HCT116 without oncogenic beta-catenin – human colon tumor cells, pilot screen (AID 823); conditions: HCT116 beta-catenin knockout viability, CellTiter-Glo, 60 h; at 10 µM; stronger effect = lower value;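 note: 0% = wells killed by 20 µM Hyamine and 100% = untreated DMSO cell wells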
[5] = viability of PTEN-null HCT116 cells – cell-based, HCT116 clonal line, CellTiter-Glo, pilot screen (AID 824;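 active = viability at or below 27.92% in each of two runs, the all-compound median minus 4 SD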;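 note: 0% = 20 µM Hyamine control and 100% = vehicle cell control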); conditions: HCT116 PTEN-deleted viability, 60 h, at 10 µM, stronger effect = lower value
[6] = RAM pathway blockade in budding yeast – dse1pr::URA3 reporter, 5-FOA selection, pilot screen (AID 869;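 active = inhibition over a set limit, the all-compound mean plus 3 SD, in both replicate runs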;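 note: 0% = DMSO wells with no growth and 100% = 10 µM 1-NA-PP1 with full growth; RAM network block rescues cells from 5-FOA so hits raise OD615 growth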); conditions: S. cerevisiae dse1pr::URA3 5-FOA growth, OD615, 2 d; at 10 µM; stronger effect = higher value; strain carries analog-sensitive mutant Cbk1 kinase
[7] = RAM signaling pathway blockade in yeast – S. cerevisiae, Pdr1DBD-CYC8 efflux-inhibited sensitized strain, primary screen (AID 1298;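 active = RAM network inhibition above 8.4% in each of two replicates, 3 SD over the compound average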;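 note: 0% = DMSO untreated cells without growth and 100% = 10 µM 1-NA-PP1 full growth; higher means more yeast growth rescued from 5-FOA killing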); conditions: S. cerevisiae cbk1-as DSE1-URA3 strain, 5-FOA growth OD615, 2 d; at 50 µM; stronger effect = higher value

Cc1cc(NC(=O)CSCc2nc(-c3cccc(Cl)c3)oc2C)no1
inactive: growth inhibition [1] -12.6% | growth inhibition [2] -5.47% | viability increase [3] 1.25% | viability [4] 94.3% | viability [5] 95.5% | inhibition [6] 1.98% | RAM network inhibition [7] 11.2%

O=C(NCc1ccccc1)c1cc(S(=O)(=O)N2CCOCC2)ccc1F
inactive: growth inhibition [1] -3.95% | growth inhibition [2] -30.7% | viability increase [3] 0.27% | viability [4] 94.7% | viability [5] 93% | inhibition [6] 3.29% | RAM network inhibition [7] 3.42%

Cc1ccccc1C(=O)Nc1ccccc1
inactive: growth inhibition [1] -0.285% | growth inhibition [2] -2.05% | viability increase [3] -0.99% | viability [4] 96.1% | viability [5] 85.4% | inhibition [6] 0.28% | RAM network inhibition [7] 0.56%

CCCCCN=C(C)c1c(O)c2ccccc2oc1=O
inactive: growth inhibition [1] 1.51% | growth inhibition [2] 1.03% | viability increase [3] 1.19% | viability [4] 94.8% | viability [5] 90.7% | inhibition [6] -0.66% | RAM network inhibition [7] -1.55%

CN(C)/C=N/c1c(C#N)cnn1-c1ccccc1
inactive: growth inhibition [1] -5.88% | growth inhibition [2] -14.5% | viability increase [3] -1.11% | viability [4] 103% | viability [5] 96.6% | inhibition [6] 1.95% | RAM network inhibition [7] 4.32%

CCOC(=O)c1c(NC(=O)C2CCCN2S(=O)(=O)c2cccc3nsnc23)sc(C)c1C (configuration not stated)
inactive: growth inhibition [1] -7.06% | growth inhibition [2] -0.39% | viability increase [3] 0.59% | viability [4] 74% | viability [5] 72.5% | inhibition [6] 0.565% | RAM network inhibition [7] 7.77%

CCOC(=O)N1CCC(NC(=O)CN2C(=O)CSc3ncccc32)CC1
inactive: growth inhibition [1] 0.38% | growth inhibition [2] -5.29% | viability increase [3] -0.23% | viability [4] 104% | viability [5] 99% | inhibition [6] 2.81% | RAM network inhibition [7] 1.48%

CC(C)C(NS(=O)(=O)c1ccc2c3c(cccc13)C(=O)N2)C(=O)O (configuration not stated)
inactive: growth inhibition [1] -4.62% | growth inhibition [2] -4.4% | viability increase [3] -0.28% | viability [4] 97% | viability [5] 93.6% | inhibition [6] 1.71% | RAM network inhibition [7] 3.8%

O=C1NCCCC1C(=O)N1CCN(C(=O)c2ccco2)CC1 (configuration not stated)
inactive: growth inhibition [1] -3.22% | growth inhibition [2] -1.05% | viability increase [3] -0.63% | viability [4] 106% | viability [5] 98.6% | inhibition [6] -0.03% | RAM network inhibition [7] 0.31%

Cc1cc(C)cc(N(CC(=O)NCc2ccco2)S(=O)(=O)c2c(C)noc2C)c1
inactive: growth inhibition [1] -22% | growth inhibition [2] -17.1% | viability increase [3] -4.19% | viability [4] 95.2% | viability [5] 84.5% | inhibition [6] 2.42% | RAM network inhibition [7] 5.53%

NC(=O)CN1CCN(C(=O)NC2CCCCC2)CC1
inactive: growth inhibition [1] -18.1% | growth inhibition [2] -12.7% | viability increase [3] 0.06% | viability [4] 96% | viability [5] 97.9% | inhibition [6] 2.7% | RAM network inhibition [7] 2.11%

CCOC(=O)c1cn(-c2ccccc2)nc1-c1cccnc1
inactive: growth inhibition [1] -13.6% | growth inhibition [2] -8.75% | viability increase [3] -3.34% | viability [4] 106% | viability [5] 93.5% | inhibition [6] 1.63% | RAM network inhibition [7] 7.28%

COc1ccc(C(=O)/C(C)=N/O)cc1OC
inactive: growth inhibition [1] -15.6% | growth inhibition [2] -1.75% | viability increase [3] -0.59% | viability [4] 90.5% | viability [5] 88.6% | inhibition [6] 1.42% | RAM network inhibition [7] 2.98%

COc1ccc(N(CC(=O)N2CCN(c3ccccc3)CC2)S(=O)(=O)c2c(C)noc2C)cc1
inactive: growth inhibition [1] -9.29% | growth inhibition [2] -0.83% | viability increase [3] -4.48% | viability [4] 93.7% | viability [5] 85.6% | inhibition [6] 0.315% | RAM network inhibition [7] 3.7%

O=C(c1ccc(CN2CCOCC2)cc1)N1CCN(Cc2ccccc2)CC1
inactive: growth inhibition [1] -15% | growth inhibition [2] -5.85% | viability increase [3] 0.28% | viability [4] 97.5% | viability [5] 97.9% | inhibition [6] 0.83% | RAM network inhibition [7] 12.1%

CC1CCCCN1CCn1cnc2c([nH]c3ccccc32)c1=O (configuration not stated)
inactive: growth inhibition [1] -2.21% | growth inhibition [2] 5.29% | viability increase [3] -4.17% | viability [4] 88.1% | viability [5] 87.4% | inhibition [6] -0.135% | RAM network inhibition [7] 4.11%

N#Cc1ccccc1N=C1CCCN1Cc1ccccc1
inactive: growth inhibition [1] -3.08% | growth inhibition [2] 9.46% | viability increase [3] 0.25% | viability [4] 88.8% | viability [5] 95.2% | inhibition [6] 0.63% | RAM network inhibition [7] 4.48%

CC(=O)Nc1ccc(S(=O)(=O)c2ccc(N)cc2)cc1N
inactive: growth inhibition [1] -3.35% | growth inhibition [2] 2.46% | viability increase [3] -1.15% | viability [4] 104% | viability [5] 98.8% | inhibition [6] 2.1% | RAM network inhibition [7] 3.91%

c1ccc(N2CCN(C3CCSC3)CC2)cc1 (configuration not stated)
inactive: growth inhibition [1] -20.2% | growth inhibition [2] -15.7% | viability increase [3] 1.11% | viability [4] 96% | viability [5] 94.3% | inhibition [6] 1.05% | RAM network inhibition [7] -1.2%

CCc1ccc(Nc2cc(C)nc3nc(C)nn23)cc1
inactive: growth inhibition [1] -16.8% | growth inhibition [2] -7.12% | viability increase [3] -4.04% | viability [4] 96.8% | viability [5] 96% | inhibition [6] 1.99% | RAM network inhibition [7] 4.01%

CC(C)CC(=O)Nc1ccc(C(=O)COc2ccc(-c3nnco3)cc2)cc1
inactive: growth inhibition [1] -0.165% | growth inhibition [2] -0.795% | viability increase [3] 0.84% | viability [4] 88% | viability [5] 87% | inhibition [6] 0.965% | RAM network inhibition [7] 2.46%

CCn1c2ccccc2c2cc(NC(=O)c3ccco3)ccc21
inactive: growth inhibition [1] -4.29% | growth inhibition [2] -0.22% | viability increase [3] -3.74% | viability [4] 96.1% | viability [5] 93% | inhibition [6] 0.345% | RAM network inhibition [7] 0.96%

COc1ccc(-c2cc(C(F)F)n3ncc(C(=O)N4CCN(C(=O)c5ccco5)CC4)c3n2)cc1
inactive: growth inhibition [1] -2.55% | growth inhibition [2] -0.9% | viability increase [3] -5.07% | viability [4] 74.5% | viability [5] 72.6% | inhibition [6] 0.475% | RAM network inhibition [7] 10.2%

O=C(CCS(=O)(=O)c1cccc2nsnc12)N1CCN(C(=O)c2ccco2)CC1
inactive: growth inhibition [1] -2.63% | growth inhibition [2] -12.5% | viability increase [3] -4.22% | viability [4] 103% | viability [5] 102% | inhibition [6] 0.36% | RAM network inhibition [7] 1.07%

COc1ccccc1N(CC(=O)Nc1ccccc1C(=O)NC(C)C)S(C)(=O)=O
inactive: growth inhibition [1] -3.27% | growth inhibition [2] -16.6% | viability increase [3] -0.99% | viability [4] 86.6% | viability [5] 77% | inhibition [6] 1.95% | RAM network inhibition [7] -0.28%

Cc1ccc(-n2c(SCC(N)=O)nc3c([nH]c4ccccc43)c2=O)cc1
inactive: growth inhibition [1] -15.5% | growth inhibition [2] -5.78% | viability increase [3] -2.14% | viability [4] 91.3% | viability [5] 87.5% | inhibition [6] 0.24% | RAM network inhibition [7] -0.05%

Cc1ccc(-c2c(C(=O)N3CCOCC3)oc(=O)c3ccccc23)cc1
inactive: growth inhibition [1] -9.96% | growth inhibition [2] -6.92% | viability increase [3] -0.03% | viability [4] 95.6% | viability [5] 103% | inhibition [6] 1.33% | RAM network inhibition [7] 1.2%

COc1ccc(C)cc1NC(=O)c1cc2c(CO)cnc(C)c2oc1=N
inactive: growth inhibition [1] -16.1% | growth inhibition [2] -10.5% | viability increase [3] -0.06% | viability [4] 97.5% | viability [5] 89.7% | inhibition [6] 1.31% | RAM network inhibition [7] 0.63%

COc1ccc(OC)c(Nc2cc(C)nc3nc(C)nn23)c1
inactive: growth inhibition [1] 0.505% | growth inhibition [2] -0.375% | viability increase [3] -5.35% | viability [4] 65.5% | viability [5] 57.4% | inhibition [6] 1.67% | RAM network inhibition [7] 5.24%

Cc1ccc2cc(CCNC(=O)C(C)(C)C)c(=O)[nH]c2c1
inactive: growth inhibition [1] -5.49% | growth inhibition [2] -13.2% | viability increase [3] 0.4% | viability [4] 105% | viability [5] 97.5% | inhibition [6] 0.125% | RAM network inhibition [7] 3.53%

CC(=O)N1c2ccccc2C(=O)C1N1CCCCC1 (configuration not stated)
inactive: growth inhibition [1] -3.63% | growth inhibition [2] -9.52% | viability increase [3] -3.42% | viability [4] 93.1% | viability [5] 84.4% | inhibition [6] 0.985% | RAM network inhibition [7] -1.19%

CCOc1ccc2nc(NC(=O)Nc3cccs3)sc2c1
inactive: growth inhibition [1] -10.4% | growth inhibition [2] -19.9% | viability increase [3] -3.88% | viability [4] 40.1% | viability [5] 31.6% | inhibition [6] 1.08% | RAM network inhibition [7] 0.79%

CCCCCCN1C(=O)C(O)=C(C(C)=O)C1c1ccc(Cl)cc1 (configuration not stated)
inactive: growth inhibition [1] -6.47% | growth inhibition [2] 7.25% | viability increase [3] 0.3% | viability [4] 106% | viability [5] 100% | inhibition [6] -0.245% | RAM network inhibition [7] 8.31%

NS(=O)(=O)c1ccc(CCNC(=O)C2CCCN(S(=O)(=O)c3cccnc3)C2)cc1 (configuration not stated)
inactive: growth inhibition [1] -8.75% | growth inhibition [2] -8.71% | viability increase [3] -0.63% | viability [4] 108% | viability [5] 97.7% | inhibition [6] 1.63% | RAM network inhibition [7] 5.27%

Cc1cc(OCc2ccc(F)cc2)nc(-c2ccccc2O)n1
inactive: growth inhibition [1] -0.25% | growth inhibition [2] -3.18% | viability increase [3] 2.19% | viability [4] 76.6% | viability [5] 70.3% | inhibition [6] 1.35% | RAM network inhibition [7] 2.72%

Cc1ccc2oc(=O)c3cnn(CC(=O)N(CCCN4CCOCC4)Cc4ccco4)c3c2c1
inactive: growth inhibition [1] -16.5% | growth inhibition [2] -28.7% | viability increase [3] -3.59% | viability [4] 93.2% | viability [5] 87.9% | inhibition [6] 1.55% | RAM network inhibition [7] 3.73%
